Columns and labels:
Assay type in all cases: functional, cell-based
KB = test: Cytotoxicity against human KB cells after 72 hrs by SRB assay
MDA-MB-231 = test: Cytotoxicity against human MDA-MB-231 cells after 72 hrs by SRB assay
In short: (§1)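 Cells grown in RPMI-1640 with 2 mM L-glutamine, 25 mM HEPES, 10% heat-inactivated FBS, penicillin/streptomycin and amphotericin B, 5% CO2. Seeded at 4.0–7.5 × 10^3 cells/well into medium containing graded sample concentrations, 72 h at 37 °C. Fixed with 10% TCA for 30 min, stained 0.04% SRB for 30 min, dye solubilized in 10 mM Tris base, absorbance at 515 nm. Triplicate runs with duplicate samples, mean IC50 ± SD.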

[1] = Cytotoxicity against human KBVIN cells after 72 hrs by SRB assay; in short: as §1
A549 = test: Cytotoxicity against human A549 cells after 72 hrs by SRB assay

## CCCCS(=O)(=O)/N=C(\CCOC1CC(C)(C)N([O])C(C)(C)C1)NCC(=O)O[C@]1(CC)C(=O)OCc2c1cc1n(c2=O)Cc2cc3ccccc3nc2-1
KB
  IC50: 75 nM
MDA-MB-231
  IC50: 230 nM
[1]; kbvin
  IC50: 95 nM
A549
  IC50: 62 nM

## CC[C@@]1(OC(=O)CN/C(CCOCC2CC(C)(C)N([O])C(C)(C)C2)=N/S(=O)(=O)c2ccc(C)cc2)C(=O)OCc2c1cc1n(c2=O)Cc2cc3ccccc3nc2-1
KB
  IC50: 80 nM
MDA-MB-231
  IC50: 91 nM
[1]; kbvin
  IC50: 84 nM
A549
  IC50: 62 nM

## CC[C@@]1(OC(=O)CN/C(CCOC2CC(C)(C)N([O])C(C)(C)C2)=N/S(=O)(=O)c2ccc3ccccc3c2)C(=O)OCc2c1cc1n(c2=O)Cc2cc3ccccc3nc2-1
KB
  IC50: 580 nM
MDA-MB-231
  IC50: 610 nM
[1]; kbvin
  IC50: 330 nM
A549
  IC50: 480 nM

## CC[C@@]1(O)C(=O)OCc2c1cc1n(c2=O)Cc2cc3c(CN(C)C)c(O)ccc3nc2-1 [TOPOTECAN]
[1]; Homo sapiens, KBVIN, 72 h
  IC50: 400 nM

## CCC(C)[C@@H](N/C(CCOC1CC(C)(C)N([O])C(C)(C)C1)=N/S(=O)(=O)c1ccc(C)cc1)C(=O)O[C@]1(CC)C(=O)OCc2c1cc1n(c2=O)Cc2cc3ccccc3nc2-1 (stereo partly specified)
KB
  IC50: > 1000 nM
MDA-MB-231
  IC50: > 1000 nM
[1]; kbvin
  IC50: > 1000 nM
A549
  IC50: > 1000 nM

## CC[C@@]1(OC(=O)[C@H](N/C(CCOC2CC(C)(C)N([O])C(C)(C)C2)=N/S(=O)(=O)c2ccc(C)cc2)C(C)C)C(=O)OCc2c1cc1n(c2=O)Cc2cc3ccccc3nc2-1
KB
  IC50: > 1000 nM
MDA-MB-231
  IC50: > 1000 nM
[1]; kbvin
  IC50: > 1000 nM
A549
  IC50: > 1000 nM

## CC[C@@]1(OC(=O)CN/C(CCOC2CC(C)(C)N([O])C(C)(C)C2)=N/S(=O)(=O)c2ccc(F)cc2)C(=O)OCc2c1cc1n(c2=O)Cc2cc3ccccc3nc2-1
KB
  IC50: 120 nM
MDA-MB-231
  IC50: 270 nM
[1]; kbvin
  IC50: 100 nM
A549
  IC50: 86 nM

## CC[C@@]1(OC(=O)CN/C(CCOCC2=CC(C)(C)N([O])C2(C)C)=N/S(=O)(=O)c2ccc(F)cc2)C(=O)OCc2c1cc1n(c2=O)Cc2cc3ccccc3nc2-1
KB
  IC50: 120 nM
MDA-MB-231
  IC50: 140 nM
[1]; kbvin
  IC50: 95 nM
A549
  IC50: 77 nM

## CC[C@@]1(OC(=O)CN/C(CCOC2CC(C)(C)N([O])C(C)(C)C2)=N/S(=O)(=O)c2ccc(Cl)cc2)C(=O)OCc2c1cc1n(c2=O)Cc2cc3ccccc3nc2-1
KB
  IC50: 73 nM
MDA-MB-231
  IC50: 190 nM
[1]; kbvin
  IC50: 84 nM
A549
  IC50: 63 nM

## CC[C@@]1(OC(=O)CN/C(CCOC2CC(C)(C)N([O])C(C)(C)C2)=N/S(C)(=O)=O)C(=O)OCc2c1cc1n(c2=O)Cc2cc3ccccc3nc2-1
KB
  IC50: 71 nM
MDA-MB-231
  IC50: 110 nM
[1]; kbvin
  IC50: 90 nM
A549
  IC50: 59 nM

## CC[C@@]1(OC(=O)CN/C(CCOC2CC(C)(C)N([O])C(C)(C)C2)=N/S(=O)(=O)CC)C(=O)OCc2c1cc1n(c2=O)Cc2cc3ccccc3nc2-1
KB
  IC50: 59 nM
MDA-MB-231
  IC50: 80 nM
[1]; kbvin
  IC50: 57 nM
A549
  IC50: 55 nM

## CC[C@@]1(OC(=O)CN/C(CCOCC2=CC(C)(C)N([O])C2(C)C)=N/S(C)(=O)=O)C(=O)OCc2c1cc1n(c2=O)Cc2cc3ccccc3nc2-1
KB
  IC50: 82.3 nM
MDA-MB-231
  IC50: 103 nM
[1]; kbvin
  IC50: 83.4 nM
A549
  IC50: 62.9 nM

## CC[C@@]1(OC(=O)[C@@H](Cc2ccccc2)N/C(CCOC2CC(C)(C)N([O])C(C)(C)C2)=N/S(=O)(=O)c2ccc(C)cc2)C(=O)OCc2c1cc1n(c2=O)Cc2cc3ccccc3nc2-1
KB
  IC50: 310 nM
MDA-MB-231
  IC50: 500 nM
[1]; kbvin
  IC50: 100 nM
A549
  IC50: 170 nM

## CC[C@@]1(OC(=O)CN/C(CCOC2CC(C)(C)N([O])C(C)(C)C2)=N/S(=O)(=O)c2ccc([N+](=O)[O-])cc2)C(=O)OCc2c1cc1n(c2=O)Cc2cc3ccccc3nc2-1
KB
  IC50: 59 nM
MDA-MB-231
  IC50: 100 nM
[1]; kbvin
  IC50: 72 nM
A549
  IC50: 58 nM

## CC[C@@]1(OC(=O)[C@@H](C)N/C(CCOC2CC(C)(C)N([O])C(C)(C)C2)=N/S(=O)(=O)c2ccc(C)cc2)C(=O)OCc2c1cc1n(c2=O)Cc2cc3ccccc3nc2-1
KB
  IC50: 560 nM
MDA-MB-231
  IC50: 530 nM
[1]; kbvin
  IC50: 250 nM
A549
  IC50: 450 nM

## CC[C@@]1(OC(=O)[C@@H](CC(C)C)N/C(CCOC2CC(C)(C)N([O])C(C)(C)C2)=N/S(=O)(=O)c2ccc(C)cc2)C(=O)OCc2c1cc1n(c2=O)Cc2cc3ccccc3nc2-1
KB
  IC50: 700 nM
MDA-MB-231
  IC50: 840 nM
[1]; kbvin
  IC50: 740 nM
A549
  IC50: 610 nM

## CC[C@@]1(OC(=O)CN/C(CCOCC2=CC(C)(C)N([O])C2(C)C)=N/S(=O)(=O)c2ccc(C)cc2)C(=O)OCc2c1cc1n(c2=O)Cc2cc3ccccc3nc2-1
KB
  IC50: 91 nM
MDA-MB-231
  IC50: 120 nM
[1]; kbvin
  IC50: 94 nM
A549
  IC50: 74 nM

## CC[C@@]1(OC(=O)CN/C(CCOC2CC(C)(C)N([O])C(C)(C)C2)=N/S(=O)(=O)c2cccs2)C(=O)OCc2c1cc1n(c2=O)Cc2cc3ccccc3nc2-1
KB
  IC50: 63 nM
MDA-MB-231
  IC50: 110 nM
[1]; kbvin
  IC50: 83 nM
A549
  IC50: 63 nM

## CC[C@@]1(OC(=O)CN/C(CCOCC2=CC(C)(C)N([O])C2(C)C)=N/S(=O)(=O)c2ccc(OC)cc2)C(=O)OCc2c1cc1n(c2=O)Cc2cc3ccccc3nc2-1
KB
  IC50: 130 nM
MDA-MB-231
  IC50: 180 nM
[1]; kbvin
  IC50: 150 nM
A549
  IC50: 90 nM

## CC[C@@]1(OC(=O)CN/C(CCOC2CC(C)(C)N([O])C(C)(C)C2)=N/S(=O)(=O)c2ccc(C)cc2)C(=O)OCc2c1cc1n(c2=O)Cc2cc3ccccc3nc2-1
KB
  IC50: 210 nM
MDA-MB-231
  IC50: 450 nM
[1]; kbvin
  IC50: 110 nM
A549
  IC50: 76 nM

## CC[C@@]1(OC(=O)CN/C(CCOC2CC(C)(C)N([O])C(C)(C)C2)=N/S(=O)(=O)c2ccc(OC)cc2)C(=O)OCc2c1cc1n(c2=O)Cc2cc3ccccc3nc2-1
KB
  IC50: 110 nM
MDA-MB-231
  IC50: 270 nM
[1]; kbvin
  IC50: 96 nM
A549
  IC50: 81 nM

Source: ChEMBL document CHEMBL3351902, “Design and synthesis of novel spin-labeled camptothecin derivatives as potent cytotoxic agents” (Bioorg Med Chem, 2014)
